Results from ChEMBL document CHEMBL5252662, “Rimonabant-Based Compounds Bearing Hydrophobic Amino Acid Derivatives as Cannabinoid Receptor Subtype 1 Ligands” (ACS Med Chem Lett, 2023).
pEC50, pKi: −log10 of the molar value. The source made the active and inactive calls. No cut-off for these calls is given here.

Legend:
Cannabinoid receptor 1 [1] = biological target: T1, Cannabinoid receptor 1 (Rattus norvegicus, UniProt P20272); assay: Displacement of [3H]-WIN55212-2 from CB1R in rat brain membranes incubated for 60 mins by radioligand competitive binding assay; type: cell membranes, Membrane; conditions: for pKi: read-out: Ki
Mus musculus [2] = assay: Induction of food uptake in CD-1 mouse model at 10 mg/kg, ip measured after 1 hr; type: functional, organism-based
Outline: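 Mice dosed i.p. at 10 mg/kg and left 30 min. Each was then placed in an individual cage with 2 g of standard chow, and intake was measured over a 1 h test. Mean ± SEM from the same seven mice at each dose, compared with vehicle-treated animals.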

Cannabinoid receptor 1 [3] = biological target: T1, Cannabinoid receptor 1; assay: Agonist activity at rat brain membrane CB1 receptor assessed as stimulation of [35S]GTPgammaS binding incubated for 60 mins; type: cell membranes
[4] = biological target: Cannabinoid receptor 1 (Rattus norvegicus) (UniProt P20272); assay: Agonist activity at rat brain membrane CB1 receptor assessed as stimulation of [35S]GTPgammaS binding incubated for 60 mins relative to control; type: cell membranes; conditions: filed as agonist
Mus musculus [5] = assay: Antinociceptive activity in CD-1 mouse assessed as increase in response time to thermal nociceptive stimuli at 10 ug, icv measured after 60 mins by hot plate test; type: functional, organism-based; conditions: dose 10.0 µg
Outline: (§1)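 Single i.c.v. injection of 10 μg/10 μL; vehicle saline with 0.1% v/v DMSO. Response latency to thermal stimulus on hot plate recorded over time after dosing. Expressed as % maximum possible effect (%MPE) ± SEM, N = 7.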

Mus musculus [6] = assay: Anti-inflammatory activity against zymosan-induced paw edema CD-1 mouse model assessed as reduction of increased paw volume at 100 ug,sc administered 30 mins prior to zymosan challenge and measured after 1 to 4 hrs; type: functional, organism-based; conditions: dose 100.0 µg, time lower […], time upper […]
Mus musculus [7] = assay: Antinociceptive activity in CD-1 mouse assessed as increase in response time to thermal nociceptive stimuli at 10 ug, icv measured at 15 to 120 mins; type: functional, organism-based; conditions: dose 10.0 µg, time lower […], time upper […]; outline: as §1

T1 sequence (P20272 whole entry): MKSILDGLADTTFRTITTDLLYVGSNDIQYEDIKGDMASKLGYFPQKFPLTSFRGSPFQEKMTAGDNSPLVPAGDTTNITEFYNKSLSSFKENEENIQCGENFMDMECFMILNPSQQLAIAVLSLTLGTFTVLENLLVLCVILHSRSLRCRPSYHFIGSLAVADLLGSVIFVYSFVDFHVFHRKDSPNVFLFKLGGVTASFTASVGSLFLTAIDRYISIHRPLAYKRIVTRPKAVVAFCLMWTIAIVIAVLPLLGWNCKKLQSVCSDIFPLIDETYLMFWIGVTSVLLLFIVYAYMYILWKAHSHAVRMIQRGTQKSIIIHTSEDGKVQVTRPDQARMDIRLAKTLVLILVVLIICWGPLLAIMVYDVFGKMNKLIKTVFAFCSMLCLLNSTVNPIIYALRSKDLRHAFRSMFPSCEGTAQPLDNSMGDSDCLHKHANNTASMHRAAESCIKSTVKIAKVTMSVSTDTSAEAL
Sequence of Cannabinoid receptor 1 (Rattus norvegicus) (P20272 whole entry): as above

Question: For `CNC(=O)[C@@H](NC(=O)c1nn(-c2ccc(Cl)cc2Cl)c(-n2cccc2Cl)c1C)C(C)(C)C`, which Ki (Cannabinoid receptor 1 [1]) is on record?
Answer: Not Active

Question: For `Cc1c(C(=O)N[C@H](C(=O)O)C(C)C)nn(-c2ccc(Cl)cc2)c1-n1cccc1`, which Ki (Cannabinoid receptor 1 [1]) is on record?
Answer: Not Active

Question: For `COC(=O)[C@@H](NC(=O)c1cc(-n2cccc2)n(-c2ccc(Cl)cc2)n1)C(C)(C)C`, which Activity (Mus musculus [2]) is on record?
Answer: inactive

Question: How did the Activity (Mus musculus [2]) turn out when `COC(=O)[C@@H](NC(=O)c1cc(-n2cccc2)n(-c2ccc(Cl)cc2)n1)C(C)C` was run?
Answer: inactive

Question: With `CC(C)[C@H](NC(=O)c1cc(-n2cccc2)n(-c2ccccc2)n1)C(=O)O` as the compound, how does the Ki (Cannabinoid receptor 1 [1]) read?
Answer: Not Active

Question: With `COC(=O)[C@@H](NC(=O)c1cc(-n2cccc2)n(-c2ccccc2)n1)C(C)(C)C` as the compound, how does the Activity (Mus musculus [2]) read?
Answer: Active

Question: `Cc1c(C(=O)N[C@H](C(N)=O)C(C)(C)C)nn(-c2ccc(Cl)c(Cl)c2)c1-n1cccc1Cl` was tested. Which pKi (Cannabinoid receptor 1 [1]) did it give?
Answer: 7.35

Question: What about the pEC50 (Cannabinoid receptor 1 [3]) of the same compound?
Answer: 5.73

Question: And the Emax [4]?
Answer: 70%

Question: What about the Activity (Mus musculus [2]) of the same compound?
Answer: inactive

Question: With `COC(=O)[C@@H](NC(=O)c1nn(-c2ccc(Cl)cc2Cl)c(-n2cccc2Cl)c1C)C(C)C` as the compound, how does the Activity (Mus musculus [2]) read?
Answer: Active

Question: With `Cc1c(C(=O)c2cccc3ccccc23)c2cccc3c2n1[C@H](CN1CCOCC1)CO3` as the compound, how does the Activity (Mus musculus [5]) read?
Answer: Active

Question: For `Cc1c(C(=O)N[C@H](C(=O)O)C(C)(C)C)nn(-c2ccc(Cl)cc2Cl)c1-n1cccc1Cl`, which Ki (Cannabinoid receptor 1 [1]) is on record?
Answer: Not Active

Question: Which Ki (Cannabinoid receptor 1 [1]) does the source give for `Cc1c(C(=O)N[C@H](C(=O)O)C(C)C)nn(-c2ccccc2)c1-n1cccc1` here?
Answer: Not Active

Question: How did the Ki (Cannabinoid receptor 1 [1]) turn out when `CC(C)[C@H](NC(=O)c1cc(-n2cccc2)n(-c2ccccc2)n1)C(N)=O` was run?
Answer: Not Active

Question: `Cc1c(C(=O)N[C@H](C(=O)O)C(C)(C)C)nn(-c2ccccc2)c1-n1cccc1` was tested. Which Ki (Cannabinoid receptor 1 [1]) did it give?
Answer: Not Active

Question: With `CC(C)(C)[C@H](NC(=O)c1cc(-n2cccc2)n(-c2ccc(Cl)cc2)n1)C(=O)O` as the compound, how does the Ki (Cannabinoid receptor 1 [1]) read?
Answer: Not Active

Question: With `Cc1c(C(=O)N[C@H](C(N)=O)C(C)(C)C)nn(-c2ccccc2)c1-n1cccc1` as the compound, how does the Activity (Mus musculus [2]) read?
Answer: inactive

Question: Which results are given for `CNC(=O)[C@@H](NC(=O)c1nn(-c2ccc(Cl)cc2)c(-n2cccc2)c1C)C(C)(C)C`?
Answer: Activity (Mus musculus [2]): Active; Activity (Mus musculus [6]): Active; Activity (Mus musculus [7]): Active

Question: With `Cc1c(C(=O)N[C@H](C(=O)O)C(C)C)nn(-c2ccc(Cl)cc2Cl)c1-n1cccc1Cl` as the compound, how does the Ki (Cannabinoid receptor 1 [1]) read?
Answer: Not Active

Question: Which results are given for `Cc1c(C(=O)N[C@H](C(N)=O)C(C)C)nn(-c2ccc(Cl)c(Cl)c2)c1-n1cccc1Cl`?
Answer: pKi (Cannabinoid receptor 1 [1]): 6.35; pEC50 (Cannabinoid receptor 1 [3]): 6.07; Emax [4]: 60%

Question: For `CC(C)(C)[C@H](NC(=O)c1cc(-n2cccc2)n(-c2ccccc2)n1)C(=O)O`, which Ki (Cannabinoid receptor 1 [1]) is on record?
Answer: Not Active

Question: With `COC(=O)[C@@H](NC(=O)c1nn(-c2ccc(Cl)cc2)c(-n2cccc2)c1C)C(C)(C)C` as the compound, how does the Activity (Mus musculus [2]) read?
Answer: inactive

Question: `Cc1c(C(=O)N[C@H](C(N)=O)C(C)(C)C)nn(-c2ccc(Cl)cc2)c1-n1cccc1` was tested. Which Activity (Mus musculus [2]) did it give?
Answer: inactive

Question: How did the Ki (Cannabinoid receptor 1 [1]) turn out when `CC(C)[C@H](NC(=O)c1cc(-n2cccc2)n(-c2ccc(Cl)cc2)n1)C(=O)O` was run?
Answer: Not Active
